Converted amounts (≈) assume the structure as drawn. “And” between values parts separate entries of the source, which are not always exact repeats. Identical values can stand only once.
How the values were obtained:
Rattus norvegicus [1] = species: Rattus norvegicus; experiment: In vitro inhibitory activity against rat microsomal lipid peroxidation (m-LPO); assay type: functional
Outline: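 Lipid peroxidation used rat liver microsomes driven by ferrous sulfate/cysteine, per the Malvy et al. approach. IC50 is given in µg/mL.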

Mus musculus [2] = experiment: In vivo activity against serum lipid peroxidation level (s-LPO) by using Alloxan-induced hyperlipoperoxidemia method in BALB/c mice after peroral administration at 100 mg/Kg dose; assay type: functional
Outline: (§1)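 Male BALB/c mice, 8 weeks old, were fasted 18 h and then given alloxan 75 mg/kg iv. Compound was dosed orally 30 min before and 24 and 30 h after alloxan. Cervical blood was taken at 48 h, diluted in saline and centrifuged. Serum LPO was measured by TBA method; cholesterol and TG by enzymatic kits. Values are % decrease versus alloxan controls without compound.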

Mus musculus [3] = experiment: In vivo activity against hypocholesterol (CHOL) by using Alloxan-induced hyperlipoperoxidemia method in BALB/c mice after peroral administration at 100 mg/Kg dose; assay type: functional; outline: as §1
Mus musculus [4] = experiment: Hypoglycemic activity at dose 50 mg/Kg in KK-mice after peroral administration; assay type: functional
Outline: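 Male KK-mice, a genetically diabetic NIDDM model, were housed singly from 8 weeks of age and used at about 4-5 months once body weight exceeded 40 g. Compound was suspended in 0.5% carboxymethylcellulose saline and dosed orally 18 h before tail-vein blood sampling into heparinized tubes. Plasma glucose was measured with a glucose analyzer. Values are % decrease versus vehicle-dosed controls run simultaneously.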

Mus musculus [5] = experiment: In vivo activity against triglycerides (TG) by using Alloxan-induced hyperlipoperoxidemia method in BALB/c mice after peroral administration at 100 mg/Kg dose; assay type: functional; outline: as §1
Mus musculus [6] = experiment: In vivo activity against serum lipid peroxidation level (s-LPO) by using Alloxan-induced hyperlipoperoxidemia method in BALB/c mice after peroral administration at 300 mg/kg dose; assay type: functional; settings: route oral; outline: as §1
Mus musculus [7] = experiment: In vivo activity against hypocholesterol (CHOL) by using Alloxan-induced hyperlipoperoxidemia method in BALB/c mice after peroral administration at 100 mg/kg dose; assay type: functional; settings: route oral; outline: as §1
Mus musculus [8] = experiment: In vivo activity against serum lipid peroxidation level (s-LPO) by using Alloxan-induced hyperlipoperoxidemia method in BALB/c mice after peroral administration at 100 mg/kg dose; assay type: functional; settings: route oral; outline: as §1
Mus musculus [9] = experiment: In vivo activity against triglycerides (TG) by using Alloxan-induced hyperlipoperoxidemia method in BALB/c mice after peroral administration at 300 mg/kg dose; assay type: functional; settings: route oral; outline: as §1
Rattus norvegicus [10] = species: Rattus norvegicus; experiment: Hypotriglyceridemic activity of Wistar-Imamichi rats in 12 animals
Rattus norvegicus [11] = experiment: Hypotriglyceridemic activity of Wistar-Imamichi rats in 6 animals at 300 mg/kg dose
Rattus norvegicus [12] = species: Rattus norvegicus; experiment: liver weight in Wistar-Imamichi rats at 0.2% in the diet for 7 days in 6 rats; settings: dose 0.2% in diet
Rattus norvegicus [13] = species: Rattus norvegicus; experiment: Inhibitory activity on peroxidation by a relative peroxide value(POV) to vitamin E by using ethyl linoleate; assay type: functional
Outline: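 Peroxide formed was titrated with 0.01 N Na2S2O3 after adding water. The peroxide value was expressed relative to vitamin E.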

Mus musculus [14] = experiment: In vivo activity against triglycerides (TG) by using Alloxan-induced hyperlipoperoxidemia method in BALB/c mice after peroral administration at 300 mg/Kg dose; assay type: functional; outline: as §1
Mus musculus [15] = experiment: In vivo activity against hypocholesterol (CHOL) by Alloxan-induced hyperlipoperoxidemia method in BALB/c mice after peroral administration at 50 mg/Kg dose; assay type: functional; outline: as §1
Mus musculus [16] = experiment: In vivo activity against hypocholesterol (CHOL) by using Alloxan-induced hyperlipoperoxidemia method in BALB/c mice after peroral administration at 300 mg/Kg dose; assay type: functional; outline: as §1
Mus musculus [17] = experiment: In vivo activity against serum lipid peroxidation level (s-LPO) by using Alloxan-induced hyperlipoperoxidemia method in BALB/c mice after peroral administration at 300 mg/Kg dose; assay type: functional; outline: as §1
Mus musculus [18] = experiment: In vivo activity against triglycerides (TG) by Alloxan-induced hyperlipoperoxidemia method in BALB/c mice after peroral administration at 50 mg/Kg dose; assay type: functional; outline: as §1
Mus musculus [19] = experiment: In vivo activity against triglycerides (TG) by using Alloxan-induced hyperlipoperoxidemia method in BALB/c mice after peroral administration at 10 mg/Kg dose; assay type: functional; outline: as §1
Mus musculus [20] = experiment: In vivo activity against serum lipid peroxidation level (s-LPO) by using Alloxan-induced hyperlipoperoxidemia method in BALB/c mice after peroral administration at 10 mg/Kg dose; assay type: functional; outline: as §1
Mus musculus [21] = experiment: In vivo activity against hypocholesterol (CHOL) by using Alloxan-induced hyperlipoperoxidemia method in BALB/c mice after peroral administration at 10 mg/Kg dose; assay type: functional; outline: as §1
Mus musculus [22] = experiment: In vivo activity against serum lipid peroxidation level (s-LPO) by using Alloxan-induced hyperlipoperoxidemia method in BALB/c mice after peroral administration at 50 mg/Kg dose; assay type: functional; outline: as §1

| SMILES | IC50 (Rattus norvegicus [1]) [µg/mL] | Decrease (Mus musculus [2]) [%] | Decrease (Mus musculus [3]) [%] | Decrease (Mus musculus [5]) [%] | other results |
| --- | --- | --- | --- | --- | --- |
| COc1c(O)c(C)c2c(c1OC)OC(C)(CCOc1ccc(CC3SC(=O)NC3=O)cc1)CC2 (stereo not given) | 0.3 (≈ 0.615 µM) | – | – | – | – |
| CC(=O)Oc1cc2c(cc1C(C)(C)C)OC(C)(CCOc1ccc(CC3SC(N)=NC3=O)cc1)CC2 (stereo not given) | 0.1 (≈ 0.196 µM) | – | – | – | – |
| CC(=O)Oc1c(C)c(C)c2c(c1C)CCC(C)(COc1ccc(CC3SC(=O)NC3=O)cc1)O2 (stereo not given) | < 0.1 | 6.7 | 4 | -4 | Decrease (Mus musculus [4]): 2.6% |
| COc1c(OC(C)=O)c(C)c2c(c1OC)OC(C)(CCOc1ccc(CC3SC(N)=NC3=O)cc1)CC2 (stereo not given) | 0.3 (≈ 0.568 µM) | – | – | – | – |
| Cc1cc2c(cc1O)CCC(C)(COc1ccc(CC3SC(=O)NC3=O)cc1)O2 (stereo not given) | 0.3 (≈ 0.726 µM) | – | – | – | – |
| CCCC1Oc2c(C)c(C)c(O)c(C)c2S1 (stereo not given) | < 0.1 | – | – | – | – |
| Cc1cc(OCCCCCCCC(C)(C)CO)c(C)c(C)c1O | < 0.1 | – | – | – | – |
| Cc1ccc(C)c(OCCCC(C)(C)C(=O)O)c1 [GEMFIBROZIL] | > 1 | – | – | – | Decrease (Mus musculus [6]): 20.5%; Decrease (Mus musculus [7]): 3.2%; Decrease (Mus musculus [8]): 12.3%; Decrease (Mus musculus [9]): 12.3% and 15.9%; Decrease (Rattus norvegicus [10]): 39.4% |
| Cc1cc(OCCCC(C)(C)CO)c(C)c(C)c1O | 0.1 (≈ 0.375 µM) | – | – | – | Decrease (Rattus norvegicus [11]): 57.3%; Increase (Rattus norvegicus [12]): 23.9%; Decrease (Mus musculus [8]): 27.4%; Relative peroxidation (Rattus norvegicus [13]): 0.42 |
| CC1(COc2ccc(CC3SC(=O)NC3=O)cc2)CCCCC1 (stereo not given) [CIGLITAZONE] | > 1 | 18.7 | 10.8 | 7.9 | – |
| CC(=O)Oc1c(C)c(C)c2c(c1C)CCC(C)(CCC[C@H](C)CCC[C@H](C)CCCC(C)C)O2 (stereo not given in full) [TOCOPHEROL ACETATE] | > 1 | 46.1 | 10.7 | 27.3 | Decrease (Mus musculus [14]): 16.1%; Decrease (Mus musculus [15]): 8.3%; Decrease (Mus musculus [16]): 9.1%; Decrease (Mus musculus [17]): 56.6%; Decrease (Mus musculus [18]): 5.2%; Decrease (Mus musculus [19]): 36.5%; Decrease (Mus musculus [20]): 23.5%; Decrease (Mus musculus [21]): 20.4%; Decrease (Mus musculus [22]): 27.9% |
| Cc1c(C)c2c(c(C)c1O)SCO2 | < 0.1 | – | – | – | – |
| CC1(COc2ccc(CC3SC(=O)NC3=O)cc2)CCc2cc(O)c(C(C)(C)C)cc2O1 (stereo not given) | < 0.1 | 16.1 | 5.6 | -48.6 | Decrease (Mus musculus [4]): 28.5% |
| CC1(CCOc2ccc(CC3SC(=O)NC3=O)cc2)CCc2cc(O)c(C(C)(C)C)cc2O1 (stereo not given) | 0.1 (≈ 0.213 µM) | – | – | – | – |
| Cc1c(C)c2c(c(C)c1O)CCC(COc1ccc(CC3SC(=O)NC3=O)cc1)(CC(C)C)O2 (stereo not given) | 0.1 (≈ 0.207 µM) | 1.5 | 12.1 | 11.9 | – |

Reference: ChEMBL document CHEMBL1124681, “Studies on hindered phenols and analogues. 1. Hypolipidemic and hypoglycemic agents with ability to inhibit lipid peroxidation” (J Med Chem, 1989)
